# Experimental data: ChEMBL document CHEMBL1909618, “Non-steroidal dissociated glucocorticoid agonists: indoles as A-ring mimetics and function-regulating pharmacophores” (Bioorg Med Chem Lett, 2011)
# Active and inactive are the calls of the source. No cut-off for these calls is given here.
# Legend:
# [1] = target: T1, Androgen receptor (Homo sapiens) (UniProt P10275); experiment: Displacement of [3H]-testosterone from human recombinant androgen receptor expressed in baculovirus infected insect cells at 1200 nM
# T1 sequence (whole entry): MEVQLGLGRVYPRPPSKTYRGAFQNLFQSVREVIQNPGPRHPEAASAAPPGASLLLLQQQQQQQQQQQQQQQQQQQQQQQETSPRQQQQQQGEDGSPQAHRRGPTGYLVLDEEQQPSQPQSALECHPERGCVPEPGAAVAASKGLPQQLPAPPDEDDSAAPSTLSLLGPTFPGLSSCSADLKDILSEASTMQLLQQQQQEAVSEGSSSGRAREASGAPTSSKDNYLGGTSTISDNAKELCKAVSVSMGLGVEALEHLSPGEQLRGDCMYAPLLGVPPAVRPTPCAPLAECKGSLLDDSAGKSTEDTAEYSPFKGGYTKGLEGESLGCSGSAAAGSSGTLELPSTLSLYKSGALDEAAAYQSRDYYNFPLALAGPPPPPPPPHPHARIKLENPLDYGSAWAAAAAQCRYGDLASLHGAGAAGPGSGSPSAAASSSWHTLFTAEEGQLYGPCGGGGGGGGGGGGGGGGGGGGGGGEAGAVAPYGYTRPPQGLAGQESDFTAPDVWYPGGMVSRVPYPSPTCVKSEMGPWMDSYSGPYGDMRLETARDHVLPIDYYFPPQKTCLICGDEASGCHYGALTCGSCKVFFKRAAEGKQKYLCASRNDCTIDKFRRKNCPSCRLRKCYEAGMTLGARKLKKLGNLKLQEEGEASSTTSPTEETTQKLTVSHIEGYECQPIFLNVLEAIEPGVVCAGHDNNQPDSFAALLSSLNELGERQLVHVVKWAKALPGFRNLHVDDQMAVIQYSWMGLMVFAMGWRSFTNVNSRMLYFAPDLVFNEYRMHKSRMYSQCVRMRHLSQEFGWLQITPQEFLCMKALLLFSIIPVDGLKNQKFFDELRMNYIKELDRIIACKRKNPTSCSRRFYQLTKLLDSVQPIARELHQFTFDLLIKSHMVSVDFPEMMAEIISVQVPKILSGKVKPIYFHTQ
# Method in brief: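 Competition of test compound at a single concentration against 10 nM ³H-testosterone for binding to recombinant human AR in lysates of baculovirus-infected cells. Dihydrotestosterone at 2 µM served as the positive control. Results are expressed as % of control.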
# Mus musculus [2] = experiment: Toxicity in B10.R3 mouse collagen-induced arthritis model assessed as change in body fat level at 30 mg/kg, po qd for 5 weeks relative to control; type: organism-based; design: dose 30 mg/kg, route oral; conditions: in vivo, 840 h
# Method in brief: (§1)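 Arthritic B10.RIII CIA mice were dosed orally once daily for 5 weeks. At day 35 they were anesthetized with ketamine (50 mg/kg) and xylazine (15 mg/kg). Body fat was assessed by whole-body density scan. Serum triglycerides were measured by enzymatic kit (Wako L-Type TG-H) and free fatty acids by NEFA-C. Results are expressed as % change versus vehicle and compared by t-test.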
# [3] = Cmax in Sprague-Dawley rat at 30 mg/kg, po; type: ADME, organism-based; design: dose 30 mg/kg, route oral; conditions: in vivo
# Method in brief: (§2)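 Rat PK: IV dose 2 mg/kg in PEG400/water (70:30); oral dose 30 mg/kg in PEG400/H2O/Tween (80/18/2). Values are the mean of 3 rats.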
# [4] = Half life in Sprague-Dawley rat at 2 mg/kg, iv; type: ADME, organism-based; design: dose 2 mg/kg, route intravenous; conditions: in vivo; method in brief: as §2
# [5] = Oral bioavailability in B10.R3 mouse at 30 mg/kg; type: ADME, organism-based; conditions: in vivo
# Method in brief: (§3)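 Mouse PK: IV dose 1 mg/kg in PEG400/water (70:30); oral dose 30 mg/kg given as a suspension in 30% Cremophor. Values are the mean of 3 mice.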
# [6] = AUC (infinity) in Sprague-Dawley rat at 30 mg/kg, po; type: ADME, organism-based; design: dose 30 mg/kg, route oral, time infinity; conditions: plasma; method in brief: as §2
# [7] = Volume of distribution at steady state in B10.R3 mouse at 1 mg/kg, iv; type: ADME, organism-based; design: dose 1 mg/kg, route intravenous; conditions: in vivo, read-out: Vdss; method in brief: as §3
# Mus musculus [8] = experiment: Toxicity in B10.R3 mouse collagen-induced arthritis model assessed as change in serum triglyceride level at 30 mg/kg, po qd for 5 weeks relative to control; type: organism-based; design: dose 30 mg/kg, route oral; conditions: in vivo, 840 h; method in brief: as §1
# [9] = Clearance in B10.R3 mouse at 1 mg/kg, iv; type: ADME, organism-based; design: dose 1 mg/kg, route intravenous; conditions: in vivo; method in brief: as §3
# Mus musculus [10] = experiment: Antiarthritic activity in B10.R3 mouse collagen-induced arthritis model assessed as AUC of disease progression inhibition at 10 mg/kg, po qd for 5 weeks; type: functional; conditions: B10.R3, 840 h
# Method in brief: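 B10.RIII mice immunized with porcine type II collagen plus complete Freund's adjuvant were enrolled at the first signs of arthritis. They were dosed orally once daily for 5 weeks; vehicle was 30% Cremophor RH. All four paws were scored 1–4 (maximum 16 per animal). Disease-score AUCs from 10 mice per group were compared with vehicle by Mann–Whitney test.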
# [11] = Oral bioavailability in Sprague-Dawley rat at 30 mg/kg; type: ADME, organism-based; conditions: in vivo; method in brief: as §2
# Mus musculus [12] = experiment: Toxicity in B10.R3 mouse collagen-induced arthritis model assessed as change in serum insulin level at 30 mg/kg, po qd for 5 weeks by ELISA relative to control; type: organism-based; design: dose 30 mg/kg, route oral; conditions: in vivo, 840 h
# [13] = Clearance in Sprague-Dawley rat at 2 mg/kg, iv; type: ADME, organism-based; design: dose 2 mg/kg, route intravenous; conditions: in vivo; method in brief: as §2
# Mus musculus [14] = experiment: Toxicity in B10.R3 mouse collagen-induced arthritis model assessed as change in body weight at 30 mg/kg, po qd for 5 weeks relative to control; type: organism-based; design: dose 30 mg/kg, route oral; conditions: in vivo, 840 h
# [15] = Volume of distribution at steady state in Sprague-Dawley rat at 2 mg/kg, iv; type: ADME, organism-based; design: dose 2 mg/kg, route intravenous; conditions: in vivo, read-out: Vdss; method in brief: as §2
# Mus musculus [16] = experiment: Toxicity in B10.R3 mouse collagen-induced arthritis model assessed as change in serum free fatty acids level at 30 mg/kg, po qd for 5 weeks relative to control; type: organism-based; design: dose 30 mg/kg, route oral; conditions: in vivo, 840 h; method in brief: as §1
# [17] = AUC (infinity) in B10.R3 mouse at 30 mg/kg, po; type: ADME, organism-based; design: time infinity, dose 30 mg/kg, route oral; conditions: plasma; method in brief: as §3
Activity [1],Cmax [3] [ng/mL],half-life [4] [h],bioavailability [5] [%],AUC(0-inf) [6] [ng·h/mL],Vd [7] [L/kg],clearance [9] [mL/min/kg],bioavailability [11] [%],clearance [13] [mL/min/kg],Vd [15] [L/kg],AUC(0-inf) [17] [ng·h/mL],SMILES,Activity (Mus musculus [2]) [%],Activity (Mus musculus [8]) [%],inhibition in vivo at 10 mg/kg (Mus musculus [10]) [%],Activity (Mus musculus [12]) [%],Activity (Mus musculus [14]) [%],Activity (Mus musculus [16]) [%]
inactive,,,,,,,,,,,COc1ccc(F)cc1C(C)(C)C[C@@](O)(Cc1cc2ccccc2[nH]1)C(F)(F)F,,,,,,
,955,1.7,26,4850,0.9,4,51,51,7.7,32700,CC(C)(C[C@@](O)(Cc1cc2ccc(C#N)cc2[nH]1)C(F)(F)F)c1cc(S(C)(=O)=O)cc2c1OCC2,6,11,62,-29,-8,8
